Compound activity: PubChem, several laboratories
Tb MetRS inh – T. brucei MetRS inhibitors, primary screen, biochemical, luminescence | hit rate 0.4% among 360,000 | methionyl-tRNA synthetase (Trypanosoma brucei brucei) | purified T. brucei MetRS, ATP depletion, Kinase-Glo luminescence | inhibition, % at 11.9 µM;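 active means inhibition above a per-plate cutoff of the control wells' mean inhibition plus 3 SD, cut at about 5.5% in these data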;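 further: 0% = DMSO wells median and 100% = median of wells with control inhibitor compound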
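Dosing: 11.9 µM compound single dose, 0.9% DMSO; Assay system: purified T. brucei MetRS enzyme; Measured by: Kinase-Glo luciferase luminescence reporting remaining unconsumed ATP; Schedule: 15 min plus 2 h at 25 °C.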
NALP1 yeast inh – NALP1 inflammasome inhibitors in reconstituted yeast, colorimetric, S. cerevisiae, triplicate retest; inhibition, % at 10 µM; hit rate 0.61% among 280,000; S. cerevisiae NALP1/ASC/caspase-1 growth, X-gal OD620, 72 h; AID 2071, 2009; in the data active means inhibition mostly above about 24%, no sharp cut-off; inactive means mostly below about 32%
NALP3 yeast inh – NALP3 inflammasome inhibitors in reconstituted yeast, primary screen, luminescence, uHTS; Yeast reconstituted NLRP3/ASC/caspase-1, beta-gal luminescence, 24 h; inhibition, % at 10 µM; hit rate 0.39% among 330,000;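 active means inhibition of 50% or more; inactive means inhibition below 50%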;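 further: plate controls were induced DMSO wells for no effect and uninduced yeast grown without galactose for full effect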
MC4R antagonist – MC4R antagonists of cAMP signaling, primary screen, cell-based, TR-FRET, antagonist arm of biased-ligand search | inhibition, % at 6.5 µM | Melanocortin receptor 4 (Homo sapiens), P32245 | hit rate 0.48% among 360,000 | MC4R-expressing cells, MTII-stimulated cAMP, LANCE TR-FRET | AID 540295, 2011;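 active means inhibition above its plate's cutoff, the mean of tested wells on that plate plus 3 SD, cut at about 29% in these data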;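 further: 0% = Melanotan II alone and 100% = Melanotan II plus saturating MCL0020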
Target sequence (P32245 whole entry, looked up): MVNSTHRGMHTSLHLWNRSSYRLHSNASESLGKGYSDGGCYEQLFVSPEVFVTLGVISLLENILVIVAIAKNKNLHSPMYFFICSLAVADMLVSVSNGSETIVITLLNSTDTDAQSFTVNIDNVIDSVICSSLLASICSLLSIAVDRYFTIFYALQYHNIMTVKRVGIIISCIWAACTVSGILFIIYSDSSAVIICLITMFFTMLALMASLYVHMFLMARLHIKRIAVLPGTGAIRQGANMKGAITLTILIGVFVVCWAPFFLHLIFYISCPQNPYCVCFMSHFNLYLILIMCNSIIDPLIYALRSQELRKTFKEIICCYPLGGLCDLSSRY
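Assay system: U2OS cells stably expressing human melanocortin 4 receptor (MC4R) / Dosing: 6.5 µM / Timing: compound 30 min, challenge 1 h, detection 1 h / Measured by: Eu-cAMP/anti-cAMP TR-FRET, emission 671 nm / Replicates: singlicate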
MC4R ag barr – MC4R agonists recruiting beta-arrestin, primary screen, cell-based, luminescence, agonist arm of biased-ligand search; activation, % at 8.9 µM; U2OS MC4R beta-arrestin complementation; percent of melanotan II response, DMSO zero; AID 540308, 2011; Melanocortin receptor 4 (Homo sapiens), P32245; hit rate 0.98% among 360,000;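 active means activation above a per-plate cutoff, the mean activation of sample wells on that plate plus 3 SD, cut at about 8% in these data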
Bfl-1 A1 inh – caspase 3/7 activation in MEF A1-2A-BIM cells, primary screen, A1 inhibitor project, cell-based, luminescence, HTS | Caspase-Glo 3/7 luminescence, 3 h; percent of clofoctol response, vehicle zero | caspase activation, % (no concentration beside the values) | hit rate 0.066% among 330,000;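 active means over half of replicate activation scores above 10%, or exactly half above 10 with the replicate mean above 10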
* marks the source's active call; other numbers are inactive results. In the library only some 2.5% were active in any assay of this set; here they are far more common.

Screening N#Cc1ccc(OCC(=O)Nc2nc(-c3cccnc3)cs2)cc1 returned Tb MetRS inh -0.3, NALP3 yeast inh 0.3, MC4R antagonist 4.5, MC4R ag barr 9.1* and Bfl-1 A1 inh 0.5.
`CC(C)CN(C(=O)CSc1nncs1)c1c(N)n(CC(C)C)c(=O)[nH]c1=O` gave Tb MetRS inh -0.3, NALP1 yeast inh 44.7*, NALP3 yeast inh 5.8, MC4R antagonist 11.9, MC4R ag barr -0.8 and Bfl-1 A1 inh 0.3.
For Cc1c(CCOC(=O)C23CC4CC(CC(C)(C4)C2)C3)sc[n+]1CC(=O)c1ccccc1 the results were Tb MetRS inh -0.5, NALP1 yeast inh 12.7, NALP3 yeast inh 18.9, MC4R antagonist -11.9, MC4R ag barr 9.3* and Bfl-1 A1 inh -0.7.
Screening CC(=O)Cc1nsc(Nc2ccc(F)cc2)n1 returned Tb MetRS inh -1.2, NALP1 yeast inh -11.3, NALP3 yeast inh -6.3, MC4R antagonist 12.6, MC4R ag barr 4.3 and Bfl-1 A1 inh -0.7.
For CC(=O)Nc1ncnc2c1c(-c1ccc(Cl)cc1)nn2C(C)(C)C the results were Tb MetRS inh -0.8, NALP1 yeast inh 42.5*, NALP3 yeast inh 49.1, MC4R antagonist 15.1, MC4R ag barr -3.9 and Bfl-1 A1 inh 3.8.
`Nc1ccc(-c2cc(-c3ccc(N)cc3)nc(-c3ccccc3)n2)cc1` gave Tb MetRS inh 0.3, NALP1 yeast inh 14.0, NALP3 yeast inh 5.9, MC4R antagonist -2.9, MC4R ag barr 4.7 and Bfl-1 A1 inh 0.1.
Screening CC(=O)Nc1cccc(C(=O)OCc2ccc(C(=O)Oc3ccc(Cl)cc3)cc2)c1 returned Tb MetRS inh 0.1, NALP1 yeast inh 11.6, NALP3 yeast inh 13.2, MC4R antagonist 8.0, MC4R ag barr 13.3* and Bfl-1 A1 inh -3.3.
Screening CCCCCOC(=O)CC(C(=O)OCCCCC)N1CCCCC1 (centres undefined) returned Tb MetRS inh -0.7, NALP1 yeast inh 19.9, NALP3 yeast inh 1.3, MC4R antagonist 2.0, MC4R ag barr -1.3 and Bfl-1 A1 inh 0.0.
For CNCCCOc1ccc(Cl)cc1C(C)(C)C the results were Tb MetRS inh -0.3, NALP1 yeast inh -2.6, NALP3 yeast inh 19.1, MC4R antagonist -0.8, MC4R ag barr -0.6 and Bfl-1 A1 inh -0.4.
Screening CC1(C)Cc2c(c(N3CCOCC3)nc3snc(NC(=O)c4ccccc4)c23)CO1 returned Tb MetRS inh 0.2, NALP1 yeast inh 3.9, NALP3 yeast inh 2.9, MC4R antagonist 5.3, MC4R ag barr 0.9 and Bfl-1 A1 inh 0.1.
`O=C(N=Nc1c(O)[nH]c2ccc([N+](=O)[O-])cc12)c1cc(-c2ccccc2Cl)nc2ccccc12` gave Tb MetRS inh -0.3, NALP1 yeast inh 16.9, NALP3 yeast inh 0.6, MC4R antagonist 3.0, MC4R ag barr -1.2 and Bfl-1 A1 inh 48.3*.
CC(NC(=O)/C(C#N)=C/c1ccc([N+](=O)[O-])o1)c1ccccc1 (centres undefined) was read as Tb MetRS inh -0.5, NALP1 yeast inh 68.5*, NALP3 yeast inh 23.7, MC4R antagonist 5.8, MC4R ag barr -1.6 and Bfl-1 A1 inh -0.3.
O=C(COc1ccc(Cl)cc1)Nc1ccccc1C(=O)NCc1ccco1 was read as Tb MetRS inh -0.1, NALP1 yeast inh 11.8, NALP3 yeast inh 13.6, MC4R antagonist -5.0, MC4R ag barr 5.7 and Bfl-1 A1 inh -0.9.
`CC(C)Cn1cnc2sc3c(c2c1=N)CCCC3` gave Tb MetRS inh -0.2, NALP1 yeast inh 40.2*, NALP3 yeast inh 16.2, MC4R antagonist 7.8, MC4R ag barr 0.1 and Bfl-1 A1 inh 0.8.
`C[C@H](CO)N1C[C@H](C)[C@@H](CN(C)S(=O)(=O)c2ccc(F)cc2)Oc2c(NC(=O)Cc3ccccc3)cccc2C1=O` gave Tb MetRS inh -0.3, NALP3 yeast inh 1.4, MC4R antagonist 9.4, MC4R ag barr -0.1 and Bfl-1 A1 inh -0.1.
For Nc1ccc(C(=O)OCc2nc3cc4ccccc4cc3[nH]2)cc1 the results were Tb MetRS inh 3.4, NALP1 yeast inh 4.5, NALP3 yeast inh 10.0, MC4R antagonist 3.7, MC4R ag barr -2.8 and Bfl-1 A1 inh 1.3.
CCN(CC)C(=O)C1=C(C)N(Cc2ccc(C(C)(C)C)cc2)C(=O)C(CC(=O)NC2CCCC2)C1 (centres undefined) was read as Tb MetRS inh 0.6, MC4R antagonist 14.6 and MC4R ag barr 4.3.
`Cc1cc(C(=O)Nc2ccc3c(c2)OCCO3)ccc1[N+](=O)[O-]` gave Tb MetRS inh -1.6, NALP1 yeast inh 41.3*, NALP3 yeast inh 17.9, MC4R antagonist 4.9, MC4R ag barr -0.7 and Bfl-1 A1 inh -7.5.
`CC(=O)c1nc2ccccc2n1S(=O)(=O)c1ccc(C)cc1` gave Tb MetRS inh -0.6, NALP1 yeast inh 27.8*, NALP3 yeast inh -12.9, MC4R antagonist -0.3, MC4R ag barr -0.5 and Bfl-1 A1 inh -0.2.
For COc1cccc(OC)c1C(=O)Nc1nc2ccc(S(C)(=O)=O)cc2s1 the results were Tb MetRS inh 0.2, NALP1 yeast inh 4.9, NALP3 yeast inh 6.0, MC4R antagonist 5.3, MC4R ag barr 3.2 and Bfl-1 A1 inh -0.2.
CCOC(=O)c1ccc(-c2c(C)cc3oc(=O)cc(-c4ccccc4)c3c2C)cc1 was read as Tb MetRS inh -0.8, MC4R antagonist 7.5 and MC4R ag barr -0.8.
For Cc1ccc2c(c1)/C(=C/c1ccc(F)cc1)C(=O)N2 the results were Tb MetRS inh -0.4, NALP1 yeast inh -4.2, NALP3 yeast inh 40.5, MC4R antagonist -5.3, MC4R ag barr 4.2 and Bfl-1 A1 inh -0.2.
CCc1nc2ccccc2c(C(=O)OCc2nc3ccccc3c(=O)[nH]2)c1C was read as Tb MetRS inh 0.2, NALP3 yeast inh 12.3, MC4R antagonist -28.1, MC4R ag barr -1.7 and Bfl-1 A1 inh -0.2.
`CC(=O)Nc1nc2ccc(Br)cc2s1` gave Tb MetRS inh 0.3, NALP1 yeast inh 28.8*, NALP3 yeast inh -0.3, MC4R antagonist 7.3, MC4R ag barr -2.3 and Bfl-1 A1 inh -11.0.
CC1=CC(C)(C)N(C(=O)CCl)c2ccccc21 was read as Tb MetRS inh -1.0, NALP1 yeast inh 28.0*, NALP3 yeast inh -2.1, MC4R antagonist 1.2, MC4R ag barr -0.5 and Bfl-1 A1 inh -0.3.
For C#CCOCCOCCOCCNc1nc(N2CCN(C(=O)CCCCCCCCCCNC(=O)[C@@H](CCSC)n3cc(CCO)nn3)CC2)nc(N2CCN(C(=O)CCCCCCCCCCNC(=O)[C@H](CCCN=C(N)N)n3cc(C[C@@H](C)CC)nn3)CC2)n1 the results were Tb MetRS inh -0.4, NALP3 yeast inh 23.1, MC4R antagonist 60.0*, MC4R ag barr -0.5 and Bfl-1 A1 inh 1.5.
For O=C(NN1C(=O)c2cc(Br)ccc2NC1c1cc(Br)cc(Br)c1O)c1ccncc1 (centres undefined) the results were Tb MetRS inh 0.7, NALP1 yeast inh 57.3*, NALP3 yeast inh 40.6, MC4R antagonist -3.3, MC4R ag barr 1.3 and Bfl-1 A1 inh 0.0.
